From ChEMBL document CHEMBL3108713, “Identification of ML251, a Potent Inhibitor of T. brucei and T. cruzi Phosphofructokinase” (ACS Med Chem Lett, 2014) come the findings set out here.

The target in series [1] is T1, ATP-dependent 6-phosphofructokinase (Trypanosoma brucei, UniProt O15648).
T1 sequence (O15648 whole entry): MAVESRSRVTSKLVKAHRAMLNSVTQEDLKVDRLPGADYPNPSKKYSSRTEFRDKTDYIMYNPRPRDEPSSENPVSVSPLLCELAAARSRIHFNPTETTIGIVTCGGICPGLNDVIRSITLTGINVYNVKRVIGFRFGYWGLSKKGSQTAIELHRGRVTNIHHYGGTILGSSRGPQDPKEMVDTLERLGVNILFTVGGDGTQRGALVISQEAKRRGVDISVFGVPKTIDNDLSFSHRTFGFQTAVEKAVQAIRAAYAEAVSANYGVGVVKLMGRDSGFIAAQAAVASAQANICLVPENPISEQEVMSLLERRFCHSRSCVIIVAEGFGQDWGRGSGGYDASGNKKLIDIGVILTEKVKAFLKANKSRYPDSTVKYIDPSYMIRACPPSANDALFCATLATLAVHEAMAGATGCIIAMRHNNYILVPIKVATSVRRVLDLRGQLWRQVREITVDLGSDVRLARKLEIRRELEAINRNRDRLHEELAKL
The experiment in a line: Inhibition of Trypanosoma brucei PFK-mediated ADP production using ATP/fructose-6-phosphate as substrate by luciferase based luminescence assay. The essentials:
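Recombinant enzyme; ADP formed by PFK detected with modified luciferase (ADP-Glo) luminescent end-point in 1536-well format.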

Series [2] in a line: Half life in human liver microsomes. The series is classed as ADME.
Series [3] concerns the target T2, ATP-dependent 6-phosphofructokinase (Trypanosoma brucei) (UniProt O15648).
T2 sequence (whole entry): T1 sequence (O15648 whole entry)
The experiment in a line: Inhibition of Trypanosoma brucei PFK-mediated ADP production using ATP/fructose-6-phosphate as substrate at 57 uM by luciferase based luminescence assay. Summed up: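 Recombinant T. brucei PFK; ADP formed by the enzyme is converted to a luminescent signal by a modified luciferase ADP-Glo detection, read at end point.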

The nature of series [4]: Aqueous kinetic solubility of the compound. The series is classed as physicochemical. Conditions: buffer; read-out: Kinetic_solubility.
Series [5] has as its target T3, ATP-dependent 6-phosphofructokinase (Trypanosoma cruzi) (UniProt Q4E657).
T3 sequence (whole entry): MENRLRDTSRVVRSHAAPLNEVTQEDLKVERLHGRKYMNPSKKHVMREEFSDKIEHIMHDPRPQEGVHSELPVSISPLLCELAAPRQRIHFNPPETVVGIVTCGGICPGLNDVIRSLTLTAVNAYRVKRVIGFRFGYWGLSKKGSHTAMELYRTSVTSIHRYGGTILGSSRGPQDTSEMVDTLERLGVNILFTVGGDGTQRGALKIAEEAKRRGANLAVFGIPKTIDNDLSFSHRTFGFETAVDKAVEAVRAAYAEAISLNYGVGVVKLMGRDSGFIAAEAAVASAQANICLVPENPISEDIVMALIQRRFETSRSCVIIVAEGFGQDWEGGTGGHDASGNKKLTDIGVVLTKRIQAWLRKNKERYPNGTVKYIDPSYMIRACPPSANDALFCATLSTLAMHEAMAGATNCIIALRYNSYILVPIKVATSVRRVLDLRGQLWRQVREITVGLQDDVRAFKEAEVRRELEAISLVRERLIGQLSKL
The experiment in a line: Inhibition of Trypanosoma cruzi PFK at 57 uM. The essentials: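 PFK activity is measured by coupling ADP production to ADP-Glo luciferase luminescence at end point. Percent inhibition is recorded at 57 μM, the highest concentration of the dose series, with at least 3 separate experiments averaged.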

Series [6] deals with Trypanosoma brucei brucei. The experiment in a line: Antitrypanosomal activity against Trypanosoma brucei brucei Lister 427 assessed as cell viability after 72 hrs by alamar blue assay. Conditions: for EC50: Lister 427, 72 h, read-out: ED50 (the source's name). Type of series: functional.
A short description of series [7]: Cytotoxicity against human MRC5 cells assessed as intracellular ATP content after 72 hrs by Cell titer-Glo luminiscent assay. The series is classed as cell-based.
Series [8] can be described thus: Half life in mouse liver microsomes. Type of series: ADME, Microsome.
A short description of series [9]: Metabolic stability in human plasma assessed as compound remaining after 2 hrs. Conditions: read-out: Stability. Type of series: ADME, cell-free.
For series [10], the target named is T4, ATP-dependent 6-phosphofructokinase (Trypanosoma cruzi, UniProt Q4E657).
T4 sequence (Q4E657 whole entry): T3 sequence (whole entry)
The experiment in a line: Inhibition of Trypanosoma cruzi PFK.

Series [11] is described as follows: Metabolic stability in mouse plasma assessed as compound remaining after 2 hrs. The series is classed as ADME, cell-free. Conditions: read-out: Stability.
Series [12] is described as follows: Half life in rat liver microsomes. Type of series: ADME.
The target of series [13] is T1, ATP-dependent 6-phosphofructokinase. The experiment in a line: Mixed type inhibition Trypanosoma brucei PFK using ATP as substrate by Line-weaver Burk plot analysis. Summed up: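 Coupled biochemical PFK assay titrating ATP at several inhibitor levels (0, 1.5, 12.5, 50, 100 nM), F6P held saturating at 2 mM; initial velocities analysed by Lineweaver–Burk transformation, Ki from secondary plots.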

The target of series [14] is T5, ATP-dependent 6-phosphofructokinase, muscle type (Oryctolagus cuniculus) (UniProt P00511).
T5 sequence (whole entry): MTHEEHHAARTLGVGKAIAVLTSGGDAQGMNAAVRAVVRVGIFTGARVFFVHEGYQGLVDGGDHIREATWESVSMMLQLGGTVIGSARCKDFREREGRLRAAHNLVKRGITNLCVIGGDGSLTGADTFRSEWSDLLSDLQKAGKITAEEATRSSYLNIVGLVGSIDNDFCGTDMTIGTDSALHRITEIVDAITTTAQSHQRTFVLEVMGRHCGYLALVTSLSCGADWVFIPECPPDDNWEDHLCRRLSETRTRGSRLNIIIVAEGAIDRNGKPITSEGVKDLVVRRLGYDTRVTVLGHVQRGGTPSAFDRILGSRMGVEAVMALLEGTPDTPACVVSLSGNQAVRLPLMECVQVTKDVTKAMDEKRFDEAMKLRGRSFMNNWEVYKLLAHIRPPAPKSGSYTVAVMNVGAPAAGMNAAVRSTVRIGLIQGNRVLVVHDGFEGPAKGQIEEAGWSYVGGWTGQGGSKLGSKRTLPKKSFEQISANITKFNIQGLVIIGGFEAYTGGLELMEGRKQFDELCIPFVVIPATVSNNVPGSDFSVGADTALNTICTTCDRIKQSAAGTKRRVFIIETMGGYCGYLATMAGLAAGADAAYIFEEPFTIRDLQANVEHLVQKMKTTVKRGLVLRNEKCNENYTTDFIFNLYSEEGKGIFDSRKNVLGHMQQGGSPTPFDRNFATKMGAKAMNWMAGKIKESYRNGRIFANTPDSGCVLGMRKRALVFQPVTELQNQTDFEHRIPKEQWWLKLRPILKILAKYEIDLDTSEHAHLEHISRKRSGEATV
The experiment in a line: Inhibition of recombinant rabbit muscle PFK expressed in PFK-deficient Escherichia coli DF1020DE3 using ATP/fructose 6 phosphate as substrate at 1 uM. Type of series: tissue-based. Conditions: Muscle tissue.

Series [15] has as its target T1, ATP-dependent 6-phosphofructokinase. The experiment in a line: Competitive inhibition Trypanosoma brucei PFK using fructose-6-phosphate as substrate by Line-weaver Burk plot analysis. The essentials: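 Coupled biochemical PFK assay titrating F6P at several inhibitor levels (0, 1.5, 12.5, 50, 100 nM), ATP held saturating at 0.5 mM; initial velocities analysed by Lineweaver–Burk transformation, Ki from secondary plots.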

In series [16] the test system is Trypanosoma brucei brucei. The experiment in a line: Antitrypanosomal activity against Trypanosoma brucei brucei Lister 427 assessed as cell viability at 1.3 to 33.3 ug/ml after 72 hrs by alamar blue assay. Type of series: functional, organism-based.

Converted amounts (≈) assume the structure as drawn. The source made the active and inactive calls. No cut-off for these calls is given here.

In the case of `O=C(Cc1ccc(Cl)c(Cl)c1)Nc1ccc(S(=O)(=O)Nc2ccon2)cc1`, the values for the IC50 in series [1] and in series [10] were 370 nM and 130 nM, respectively. For the same molecule, the half-life in series [2] was 5.5 h; in series [8], 3.85 h; in series [12] it was more than 0.5 h. Moreover, the inhibition in series [3] and in series [5] was more than 80% throughout. In addition, in series [4], the solubility kinetic is more than 81 µg/mL. In [6], the Activity entry was “Dose-dependent effect”. Further, the EC50 in [6] came out at 16300 nM. Moreover, the CC50 at 72 h in [7] is more than 46000 nM. For the same molecule, the remaining at 2 h in [9] and in series [11] was more than 95% each time.
`O=C(Cc1ccc(F)c(Cl)c1)Nc1ccc(S(=O)(=O)Nc2nncs2)cc1`: the IC50 in series [1] was 15 nM; in series [10], 172 nM. The Ki in series [13] was 240 nM; in [15], 52 nM. In addition, the inhibition in series [3] and in [5] was more than 80% throughout. For the same molecule, the inhibition result in series [14] is “inactive”. Further, the solubility kinetic in series [4] is more than 81 µg/mL. Further, the CC50 at 72 h in [7] is more than 46000 nM. Moreover, the remaining at 2 h in series [9] and in series [11] was more than 95% throughout. For the same molecule, the outcome in series [16] was inactive. This molecule also yielded a half-life in series [12] of more than 0.5 h.
For the molecule `Cc1cc(NS(=O)(=O)c2ccc(NC(=O)Cc3ccc(Cl)c(Cl)c3)cc2)no1`, the results for the IC50 in series [1] and in series [10] were 410 nM and 230 nM, respectively. For the same molecule, the inhibition in series [3] and in [5] was more than 80% in each case. Moreover, the solubility kinetic in series [4] amounted to 23.3 µg/mL (≈ 52.9 µM). Also, the Activity result in series [6] was “Dose-dependent effect”. Further, in series [6], the EC50 amounted to 26800 nM. In addition, the CC50 at 72 h in [7] was more than 46000 nM. The half-life in series [8] is 6.8 h; in [12] it was 0.162 h.
For the molecule `Cc1cc(NS(=O)(=O)c2ccc(NC(=O)Cc3ccc(Cl)cc3Cl)cc2)no1`, the IC50 in [1] is 4610 nM; in [10], 14600 nM. The inhibition in series [3] and in [5] was more than 80% throughout.
For `Cc1cc(NS(=O)(=O)c2ccc(NC(=O)Cc3ccc(Cl)c(F)c3)cc2)no1`, the IC50 in [1] is 700 nM; in series [10], 650 nM. Besides, the inhibition in series [3] and in series [5] was more than 80% each time.
`Cc1cc(NS(=O)(=O)c2ccc(NC(=O)Cc3ccc(C)c(F)c3)cc2)no1`: the IC50 in series [1] was determined as 5800 nM; in series [10], 4600 nM. For the same molecule, the inhibition in series [3] and in [5] was more than 80% throughout.
Consider `Cc1cc(NS(=O)(=O)c2ccc(N(C)C(=O)Cc3ccc(Cl)c(Cl)c3)cc2)no1`, for which the values for the IC50 in series [1] and in [10] were 6510 nM and 1300 nM, respectively. The inhibition in series [3] and in series [5] was more than 80% in each case.
